Sampled rows, rich in hits. Any-hit rate of the full collection: about 2.3%.
TRPC4 block: inhibitors of mouse TRPC4 channel, primary screen, Fluo4 calcium, HEK293 TRPC4beta/mu-opioid cells | B-score at 10 µM | hit rate 0.39% among 300,000 | Short transient receptor potential channel 4 (Mus musculus), Q9QUQ5 | DAMGO-evoked Fluo4 calcium flux; hits give low values;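 active = B-score over 3 SD under the library average, no early fluorescence shift, positive overall ratio signal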
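test system = HEK293 cells with stable TRPC4beta plus mu-opioid receptor expression | detection = Fluo4 Ca2+ flux fluorescence | read-out = integrated fluorescence ratio relative to baseline, converted to per-well B score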
FID counter: compounds displacing fluorescent DNA intercalator, primary screen, artefact control for HCV NS3 helicase inhibitor project, biochemical, FID fluorescence. hit rate 0.17% among 290,000. inhibition, % at 7.9 µM. AID 1845, 2009. DNA fluorescent intercalator displacement; in the data active = inhibition above about 37%;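 note: 0% = vehicle and 100% = reference compound; higher means more ethidium bromide displaced from hairpin DNA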
TRPC4 PAM: positive allosteric modulators of TRPC4, primary screen, cell-based, mouse TRPC4beta, HEK293 mu-opioid, Fluo-4 calcium. Short transient receptor potential channel 4 (Mus musculus), Q9QUQ5. DAMGO EC20, Fluo-4 Ca2+ flux; hits give high values. B-score at 10 µM. hit rate 0.42% among 310,000. AID 2227, 2009;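 active = B-score of calcium response area above 5 SD of library B-scores, with initial fluorescence ratio within 5 SD of library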;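 note: B-score of integrated fluorescence ratio over time as area under calcium response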
TRPC6 act: mouse TRPC6 channel activators, primary screen, cell-based, HEK293, membrane potential dye; HEK293-TRPC6 membrane potential dye fluorescence; hits give high values; B-score at 10 µM; hit rate 0.13% among 310,000; AID 2550, 2010;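 active = B-score of the integrated fluorescence ratio above library mean plus 3 SD, and starting fluorescence ratio within library mean plus 5 SD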;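 note: higher score means more depolarization so channel activation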
TRPC6 inhibitor: mouse TRPC6 channel inhibitors, primary screen, cell-based, HEK293, membrane potential dye; ACh-evoked depolarization; hits give low values; B-score at 10 µM; hit rate 1.1% among 310,000; AID 2553, 2010;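 active = B-score under library mean minus 3 SD, initial fluorescence not abnormally high, positive integrated signal ratio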;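 note: B-score derived from integrated fluorescence ratio over the kinetic read; more negative B-score means stronger inhibition of depolarization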
TRPC4 agonist: activators of mouse TRPC4 channel, primary screen, Fluo4 calcium, HEK293 TRPC4beta/mu-opioid cells; Fluo4 calcium fluorescence; hits give high values; AID 2237, 2010; Short transient receptor potential channel 4 (Mus musculus), Q9QUQ5; hit rate 0.49% among 310,000; B-score at 10 µM;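 active = B-score above 5 SD of library B-scores, and initial fluorescence ratio not above library mean plus 5 SD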;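 note: positive B-score marks a calcium rise read as TRPC4 activation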
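Technique: kinetic Fluo4 calcium fluorescence; Test system: TRPC4beta and mu-opioid receptor HEK293 stable cells; Measure: B-scored integrated calcium fluorescence ratio; Benchmarks: low control buffer alone, high control maximal DAMGO; Schedule: 45 min room-temperature Fluo4 loading, 110 s read.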
HEK293 MPD ctr: parental HEK293 membrane potential modulation, confirmation, counter-screen for TRPC6 modulator project, cell-based | membrane potential signal change, % at 10 µM | shares compounds with TRPC6 inhibitor | membrane potential dye fluorescence | hit rate 51% among 2,400;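 active = membrane potential signal moves up or down beyond 5 SD from buffer-only wells, on both duplicate plates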
HEK293 MPD ctr 2: parental HEK293 nonspecific activity of TRPC6 modulators, second screen | AID 488926 | shares compounds with TRPC6 inhibitor | membrane potential dye fluorescence; after compound, maximal acetylcholine stimulation | hit rate 14% among 2,400 | inhibition, % at 10 µM;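 active = membrane potential signal drops by more than 5 SD from the mean control signal, in both duplicate plates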;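 note: plate controls were acetylcholine ECmax control wells for no effect and buffer only wells for full effect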
TRPC4/MOR mod: TRPC4 modulation by TRPC6 hit compounds, confirmation, selectivity assay for TRPC6 modulator project, cell-based, HEK293 TRPC4/mu-opioid, membrane potential dye, mouse | membrane potential fluorescence | percent change from control (negative = decrease, positive = increase), % at 10 µM | hit rate 69% among 2,400 | shares compounds with TRPC6 inhibitor;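 active = membrane potential signal moved up or down beyond 5 SD of buffer control wells, in both duplicate plates, actives on both sides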;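 note: plate controls were assay buffer wells for no effect and DAMGO maximal-effect wells for full effect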
TRPC4 ctr inh 2: second check of whether TRPC6 modulators also affect mouse TRPC4. hit rate 55% among 2,400. inhibition, % at 10 µM. shares compounds with TRPC6 inhibitor. HEK293 TRPC4/mu-opioid, membrane potential dye fluorescence; stimulated with maximal-effect DAMGO;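 active = drop in membrane potential signal beyond 5 SD of the control wells in both duplicate plates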;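 note: TRPC4 counter screen for TRPC6 hits run under conditions tuned for TRPC6 not TRPC4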
TRPC6 inh conf: mouse TRPC6 channel inhibitors, confirmation, HEK293 cells, membrane potential dye, duplicate; shares compounds with TRPC6 inhibitor; ACh-evoked depolarization; inhibition, % at 10 µM; hit rate 43% among 3,300;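 active = fluorescence ratio falls more than 5 SD below the full-stimulation control mean, in both duplicate runs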;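 note: integrated fluorescence ratio of peak minus minimum over baseline after agonist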
Active calls of the source: *.

CCOc1cc(N2CCOCC2)c(OCC)cc1NC(=O)Cc1ccc(OC)c(OC)c1 was read as TRPC4 block inactive, FID counter -29, TRPC4 PAM inactive, TRPC6 act inactive, TRPC6 inhibitor inactive and TRPC4 agonist inactive.
`O=c1c2ccccc2oc2ccc(NCCCn3ccnc3)cc12` gave TRPC4 block inactive, FID counter 12, TRPC4 PAM inactive, TRPC6 act inactive, TRPC6 inhibitor inactive and TRPC4 agonist inactive.
Screening OC(COC(c1ccccc1)c1ccccc1)CN1CCN(c2cccc(Cl)c2)CC1 (configuration not stated) returned TRPC4 block inactive, FID counter 13, TRPC4 PAM inactive, TRPC6 act inactive, TRPC6 inhibitor inactive and TRPC4 agonist inactive.
For Cc1ccc(Sc2ccc(CO)cc2[N+](=O)[O-])cc1 the results were TRPC4 block -7*, FID counter 4, TRPC4 PAM inactive, TRPC6 act inactive, TRPC6 inhibitor inactive and TRPC4 agonist inactive.
`CCCCNC(=O)Cn1cnc2ccc(S(=O)(=O)N3CCC(C)CC3)cc2c1=O` gave TRPC4 block inactive, FID counter -2, TRPC4 PAM inactive, TRPC6 act inactive, TRPC6 inhibitor inactive and TRPC4 agonist inactive.

Screening data from PubChem.
